Compounds with a hit are over-represented: about 3.8% of the library has one in this group of screens.
KCNQ1 block = human KCNQ1 channel inhibition. AID 2642. 310,000 compounds, 1.3% hits. CHO-K1 KCNQ1, FluxOR thallium flux fluorescence; active compounds read high. B-score at 10 µM. P51787;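 active = compounds whose thallium flux B-score, printed positive for inhibition, exceeds three library SD while starting fluorescence stays within three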;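 also: channel opened by potassium depolarization with thallium stimulus after 20 min compound exposure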
KCNK3 block = human KCNK3 channel inhibition, primary screen | 340,000 compounds, 0.84% hits | B-score at 10 µM | CHO-KCNK3 thallium flux, FluxOR fluorescence; active compounds read low;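 active = B-score under library mean minus 4 SD, starting fluorescence ratio at most library mean plus 5 SD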;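 also: more negative B-score means stronger inhibition of thallium flux through KCNK3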
KCNQ1 pot = potentiators or activators of human KCNQ1 potassium channel | P51787 | CHO-K1 KCNQ1, thallium flux FluxOR fluorescence; active compounds read high | B-score at 10 µM | 310,000 compounds, 0.35% hits | AID 2648;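 active = fluorescence ratio B-score, a plate-corrected score, at least three library SD, with initial intensity B-score within 5 SD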
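Assay system: stable KCNQ1 CHO-K1 line; medium: assay buffer, equal DMSO in all wells; timing: 90 min dye loading and 20 min compound exposure, both at room temperature; technique: kinetic FluxOR thallium fluorescence, 10-s 1-Hz baseline, 110-s post-stimulus read; read-out basis: B score of baseline-normalized fluorescence ratio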
Kir21 inh = Kir2.1 (mouse) channel inhibition; P35561; HEK293-Kir2.1, FluxOR thallium flux fluorescence; active compounds read low; B-score at 10 µM; 310,000 compounds, 0.85% hits;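 active = fluorescence ratio B-score at or below minus 3 SD of library scores, with starting-brightness B-score within 2 SD, cut at about -4.2 in these data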;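 also: channel flux triggered by added potassium and thallium sulfate stimulus; B-score of peak minus minimum fluorescence over baseline after thallium stimulus; more negative B-score means stronger Kir2.1 block with less thallium influx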
Target sequence (P35561 whole entry, looked up): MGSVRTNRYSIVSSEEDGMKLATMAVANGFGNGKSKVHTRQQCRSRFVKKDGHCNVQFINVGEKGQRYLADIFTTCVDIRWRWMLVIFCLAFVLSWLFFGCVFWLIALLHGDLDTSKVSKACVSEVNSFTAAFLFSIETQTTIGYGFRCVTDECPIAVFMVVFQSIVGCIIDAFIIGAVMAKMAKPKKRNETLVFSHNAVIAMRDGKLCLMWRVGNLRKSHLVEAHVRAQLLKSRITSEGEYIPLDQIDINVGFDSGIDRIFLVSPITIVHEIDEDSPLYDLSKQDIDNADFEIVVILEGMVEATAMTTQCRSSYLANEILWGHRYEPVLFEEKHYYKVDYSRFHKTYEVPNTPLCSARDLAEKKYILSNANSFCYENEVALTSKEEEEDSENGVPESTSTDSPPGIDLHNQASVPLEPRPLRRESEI
KCNK9 block = inhibitors of human KCNK9 two-pore domain potassium channel | HEK293 KCNK9, FluxOR thallium flux fluorescence; active compounds read low | Q9NPC2 | AID 488922 | 310,000 compounds, 1.2% hits | B-score at 10 µM;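 active = ratio B-score over 3 SD below the library mean, with starting fluorescence within 5 SD of its mean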;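 also: negative B-score means less thallium flux so channel inhibition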
hERG rescue = shields human hERG channel from block by proarrhythmic agents; Q12809; CHO-hERG, FluxOR thallium flux, dofetilide IC70 present; activation (rescue from dofetilide block), less the hit threshold, % at 10 µM; 310,000 compounds, 0.51% hits; AID 1511;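 active = activation above the mean of controls blocked by dofetilide plus 5 SD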;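 also: thallium influx through hERG after potassium depolarization seen as dye fluorescence rise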
KCNK9 block conf = confirmation of human KCNK9 potassium channel inhibitors. 4,900 compounds, 43% hits. inhibition, % at 10 µM. HEK293 KCNK9 cells, FluxOR thallium flux fluorescence. shares compounds with KCNK9 block. AID 492992;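 active = thallium signal inhibited by more than 5 SD of the compound-free buffer control wells, on both duplicate plates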;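 also: 0% = assay buffer control wells without compound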
Kir21 sel = tests whether KCNK9 modulators also affect mouse Kir2.1 | shares compounds with KCNK9 block | Kir2.1 cells, FluxOR thallium flux fluorescence | inhibition, % at 10 µM | 4,900 compounds, 4% hits;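 active = thallium signal drop more than 5 SD beyond the mean of the no-compound control wells, seen in both duplicate plates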;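 also: signal is fluorescence rise after thallium addition divided by baseline fluorescence; plate controls were assay buffer only for no effect and full block by chlorpromazine control for full effect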
KCNK9 uninduced = second counter-screen for KCNK9 modulators: effect in non-induced cells; 4,900 compounds, 40% hits; non-induced KCNK9-HEK293, FluxOR thallium flux; shares compounds with KCNK9 block; inhibition, % at 10 µM; AID 492997;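 active = thallium signal drop beyond 5 SD of the untreated control mean, on both duplicate plates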;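 also: plate controls were buffer only IC0 wells for no effect and SID17386958 at its maximal inhibitory level for full effect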
* marks the source's active call; other numbers are inactive results; i = inactive; nt = no result shown.

SMILES	KCNQ1 block	KCNK3 block	KCNQ1 pot	Kir21 inh	KCNK9 block	hERG rescue	KCNK9 block conf	Kir21 sel	KCNK9 uninduced
Cc1ccc(S(=O)(=O)NN2C(=O)/C(=C/c3ccccn3)SC2=S)cc1	i	i	i	1.2	i	-3	nt	nt	nt
CN(Cc1cccs1)C(=O)c1cccc(S(=O)(=O)N2CCCCCC2)c1	nt	i	nt	nt	nt	nt	nt	nt	nt
COc1ccc2[nH]c3c(NCc4ccco4)ncnc3c2c1	i	nt	i	1.6	i	-13	nt	nt	nt
C=C(C(=O)c1ccccc1)C(CC(=O)c1ccccc1)c1ccccc1 (centres undefined)	i	i	i	-1.3	-13*	-3	45%*	i	44%*
N#Cc1c(N)n(CCc2ccc(F)cc2)c2nc3ccccc3nc12	i	i	i	-0.46	i	-9	nt	nt	nt
O=C1NC(NS(=O)(=O)c2ccccc2)(C(F)(F)F)C(=O)N1c1cccc(Cl)c1 (centres undefined)	i	i	i	-0.98	i	-7	nt	nt	nt
CCC(=O)N(CCC(Cc1ccccc1)c1ccco1)Cc1ccco1 (centres undefined)	i	i	i	-12*	-9.9*	-23	46%*	50%*	36%*
COc1ccc(C/C(N)=N/OC(=O)COc2ccccc2C)cc1	i	i	i	0.6	i	-6	nt	nt	nt
CCN(CC)C(=O)Cn1nc(-c2ccc(Cl)cc2)c2ccccc2c1=O	i	i	i	-0.02	i	0	nt	nt	nt
O=c1c2sccc2nc(SCc2ccc([N+](=O)[O-])cc2)n1Cc1ccccn1	i	i	i	-1.6	-9.6*	-12	74%*	i	28%*
Cc1c(N=N/C(C(=O)Nc2ccccc2)=C(/O)c2ccccc2)c(=O)n(-c2ccccc2)n1C	9*	i	i	-0.95	-9.1*	-18	i	i	46%*
COc1cccc(OCCNc2cc(Cl)ccc2[N+](=O)[O-])c1	i	i	i	-0.64	-12*	-20	54%*	i	34%*
COc1ccc2[nH]cc(CCNC(=O)Cc3ccc(F)cc3)c2c1	i	i	i	-0.83	i	-7	nt	nt	nt
O=C(Cc1ccc(Cl)cc1)Nc1ccccc1C(=O)N1CCCCC1	i	i	i	-1.9	i	-10	nt	nt	nt
COc1ccccc1CN(C)CC(=O)Nc1ccc(Cl)cc1C(F)(F)F	i	i	i	-3.5	-14*	-10	49%*	i	42%*
COc1ccccc1NC(=O)C(C)NC(c1ccccc1)c1ccccc1 (centres undefined)	i	i	i	-0.06	i	-7	nt	nt	nt
CC(CN1CCN(Cc2ccccc2)CC1)c1ccccc1 (centres undefined)	i	i	i	0.32	i	-4	nt	nt	nt
Nc1c(-c2ccccc2)c(CSc2nc3ccccc3[nH]2)nn1-c1cccc(Cl)c1	i	i	i	-0.53	-13*	-6	71%*	i	38%*
CC12CCCCC1N(O)C(=O)C(=O)N2O (centres undefined)	i	i	i	0.63	i	0	nt	nt	nt
O=C(Nc1ccc(F)cc1F)c1sccc1SCc1cccc(C(F)(F)F)c1	8*	i	i	-1.7	-12*	-14	68%*	42%*	50%*
COC(=O)c1cc(=O)n(Cc2ccc(OC)cc2)c(=NCc2ccc(OC)cc2)s1	i	i	i	1.6	i	-15	i	i	i
COCCNC(=O)CN(C(=O)c1ccc(N2CCCC2)nc1)c1ccc(F)c(Cl)c1	i	i	i	-0.24	i	-7	nt	nt	nt
O=C(O)COc1ccccc1Cc1ccccc1	i	i	i	0.14	i	-4	nt	nt	nt
COc1ccc(C(=O)Nc2sc3c(c2C(=O)NCc2ccco2)CCCC3)cc1OC	i	i	i	-0.41	-12*	-9	31%*	i	i
COCCN1CCN(C(=O)c2ccc3oc(CCc4ccccc4)nc3c2)CC1	i	i	i	1.7	i	-7	nt	nt	nt
SMILES	KCNQ1 block	KCNK3 block	KCNQ1 pot	Kir21 inh	KCNK9 block	hERG rescue	KCNK9 block conf	Kir21 sel	KCNK9 uninduced
O=c1c(C/C=C/c2ccccc2)c(O)ccn1CCc1c[nH]c2ccccc12	i	i	i	-2	i	-9	i	i	i
FCCCOc1ccc(/C=N/OCc2ccc(Cl)cc2Cl)cc1	i	i	i	-0.85	i	-3	i	i	i
COCCNC(=O)c1onc(CSc2cc(C)ccc2C)c1C(=O)O	i	i	i	0	i	-7	nt	nt	nt
CN(CC(=O)Nc1ccc(F)cc1)C(=O)c1cn(-c2ccccc2)nc1-c1cccs1	nt	i	nt	nt	nt	nt	nt	nt	nt
COc1ccc(CNC(=O)C[C@H]2C[C@H](C(=O)N3CCCCC3)[C@@]3(CCc4ccccc4)c4[nH]c5ccc(Cl)cc5c4CCN3C2=O)cc1OC	nt	i	nt	nt	nt	nt	nt	nt	nt
O=C(Nc1cc(S(=O)(=O)N2CCOCC2)ccc1Cl)C(=O)c1c(-c2ccccc2)cc2ccccn12	i	i	i	-0.09	-8.2*	-5	i	i	i
Cc1cc(C)cc(C(=O)OCC(=O)Nc2ncccn2)c1	nt	i	nt	nt	nt	nt	nt	nt	nt
Nc1ncc2[nH]c(N)nc2n1	nt	i	nt	nt	nt	nt	nt	nt	nt
CCOC(=O)CC(NC(=O)c1cc2cccc(OC)c2oc1=O)c1ccc(OC)cc1 (centres undefined)	i	i	i	0.06	i	-6	nt	nt	nt
FC(F)(F)c1ccc(-c2nc(=S)[nH][nH]2)cc1	i	i	i	0.37	i	-20	i	i	i
CC(CCc1ccccc1)NC(=O)C(=O)Nc1ccccc1 (centres undefined)	i	i	i	1.4	i	-4	nt	nt	nt
CC(C)(C)c1ccc(OCCCCCCN2CCNCC2)cc1	i	i	i	-0.23	i	-16	nt	nt	nt
COc1cc(CNCc2ccco2)ccc1OCc1ccccc1	i	i	i	0.02	i	-10	nt	nt	nt

Compound activity as filed in PubChem BioAssay.
